# From ChEMBL document CHEMBL1124929, “Indolo[2,1-a]isoquinolines. Syntheses, steroid hormone receptor binding affinities, and cytostatic activity” (1990)
# How the values were obtained:
# MCF7 [1] = assay: Effect on [3H]thymidine incorporation into MCF-7 human breast cancer cells at 1x10E-7M; type: functional
# Procedure, shortened: (§1)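 Cells were seeded at ~2 × 10⁴ per well, treated from the next day in 0.1% DMSO, with DMSO controls. MCF-7 cells were held in charcoal-stripped NCS for 2 weeks, treated for 5 days and re-dosed on day 4. MDA-MB 231 cells were grown in McCoy 5a/10% NCS and treated for 2 days. At the end, 1 µCi [³H]thymidine per well was added for 2 h. Result is % T/C, mean of three experiments × six dishes.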
# MDA-MB-231 [2] = assay: Cytostatic effect on hormone-independent MDA-MB 231 human breast cancer cell proliferation at 1x10E-5 M; type: functional
# Procedure, shortened: (§2)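 Cells were plated at about 2 × 10⁴ per well in six-well dishes. MCF-7 cells were grown in modified improved MEM with 5% NCS, switched to charcoal-treated NCS two weeks before the test, and exposed for 5 days with a re-dose on day 4. MDA-MB 231 cells were grown in McCoy 5a with 10% NCS and exposed for 2 days. Compounds were given 1 day after plating in 0.1% DMSO, with DMSO-matched controls. Read-out was cell number as % T/C, mean of three experiments with six dishes.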
# MDA-MB-231 [3] = assay: Cytostatic effect on hormone-independent MDA-MB 231 human breast cancer cell proliferation at 1x10E-6M; type: functional; procedure, shortened: as §2
# MDA-MB-231 [4] = assay: Cytostatic effect on hormone-independent MDA-MB 231 human breast cancer cell proliferation at5x10E-6M; type: functional; procedure, shortened: as §2
# [5] = target: T1, Estrogen receptor (Mus musculus) (UniProt O08537+P19785); assay: Inhibition of 0.4 ug estrone-stimulated uterine growth in mice at 250 ug subcutaneous dose; type: functional
# Procedure, shortened: (§3)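 Immature 20-day-old female NMRI mice received sc injections on three consecutive days. Each injection held 0.4 µg estrone plus the compound in PEG/saline 1:1. […] Significance was tested by Mann-Whitney U test.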
# [6] = target: T1, Estrogen receptor (Mus musculus); assay: Inhibition of 0.4 ug estrone-stimulated uterine growth in mice at 50.0 ug subcutaneous dose; p<0.01; type: functional; procedure, shortened: as §3
# MCF7 [7] = assay: Effect on hormone-dependent MCF-7 human breast cancer cell proliferation at 1x10E-5 M; type: functional; procedure, shortened: as §2
# [8] = target: T2, Androgen receptor (Mus musculus) (UniProt P19091); assay: Inhibition of testosterone-stimulated seminal vesicle growth in castrated mice supplemented with 0.3 mg of TP at 1000.0 ug; type: functional
# T2 sequence (whole entry): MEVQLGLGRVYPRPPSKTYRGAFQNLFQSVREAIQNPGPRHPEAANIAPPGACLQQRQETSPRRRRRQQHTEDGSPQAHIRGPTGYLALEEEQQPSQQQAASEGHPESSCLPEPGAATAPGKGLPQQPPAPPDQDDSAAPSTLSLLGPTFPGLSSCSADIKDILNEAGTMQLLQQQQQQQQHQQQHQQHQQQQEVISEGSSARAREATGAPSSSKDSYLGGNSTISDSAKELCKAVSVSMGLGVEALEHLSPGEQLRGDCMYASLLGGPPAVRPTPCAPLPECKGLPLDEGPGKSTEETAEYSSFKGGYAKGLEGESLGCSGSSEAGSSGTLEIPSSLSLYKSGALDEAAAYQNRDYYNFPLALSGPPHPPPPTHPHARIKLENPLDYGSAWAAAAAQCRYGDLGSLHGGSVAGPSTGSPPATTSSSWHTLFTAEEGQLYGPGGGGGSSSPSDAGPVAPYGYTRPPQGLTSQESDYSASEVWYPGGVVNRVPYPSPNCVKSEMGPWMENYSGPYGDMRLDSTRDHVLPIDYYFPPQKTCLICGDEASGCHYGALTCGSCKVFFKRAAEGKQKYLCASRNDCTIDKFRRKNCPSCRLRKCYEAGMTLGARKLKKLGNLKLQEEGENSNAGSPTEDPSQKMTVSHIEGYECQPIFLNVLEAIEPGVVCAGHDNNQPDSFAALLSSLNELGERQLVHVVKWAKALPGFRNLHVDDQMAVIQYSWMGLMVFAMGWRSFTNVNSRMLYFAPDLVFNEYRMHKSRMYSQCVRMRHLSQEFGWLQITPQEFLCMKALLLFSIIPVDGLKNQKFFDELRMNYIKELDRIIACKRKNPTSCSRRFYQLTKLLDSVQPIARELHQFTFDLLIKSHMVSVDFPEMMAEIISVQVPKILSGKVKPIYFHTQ
# Procedure, shortened: (§4)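 Adult male mice, 23–25 g, six per group, were used intact or castrated via the scrotal route under ether 5 days before the test. Castrates received 0.3 mg testosterone propionate daily. Compounds were injected daily in olive oil for nine days. Seminal vesicles were taken 24 h later, fixed in Bouin solution, dried overnight at 100 °C and weighed. Result is organ mg/body g ×100; % inhibition = [1 − treated/control] × 100.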
# MDA-MB-231 [9] = assay: Effect on [3H]thymidine incorporation into MDA-MB 231 human breast cancer cells at 5x10E-6M; type: functional; procedure, shortened: as §1
# Bos taurus = organism: Bos taurus; assay: Relative binding affinity(RBA) as ratio of progesterone and compound required to displace [3H]-org 2058 binding to Progesterone receptor by 50%
# Procedure, shortened: (§5)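 Receptor source was calf uterine cytosol (105000g supernatant, 3 mg/mL protein in assay). Buffers were Tris/EDTA pH 7.4, with NaN₃ for ER, molybdate/glycerol for AR, and sucrose for PR. Tracers were 1 nM [³H]estradiol, [³H]mibolerone or [³H]Org 2058. Incubation was at 0–4 °C for 16 h (ER) or 2 h (AR, PR), with 4–6 competitor concentrations. Nonspecific binding used 2 µM of the unlabeled hormone. Separation was by dextran-coated charcoal. RBA is the ratio of IC50 values for hormone and compound ×100, mean of two triplicate experiments.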
# [10] = target: T1, Estrogen receptor (Mus musculus); assay: Inhibition of 0.4 ug estrone-stimulated uterine growth in mice at 2 ug subcutaneous dose; type: functional; procedure, shortened: as §3
# [11] = target: Estrogen receptor (Bos taurus) (UniProt Q9XSB5+P49884); assay: Relative binding affinity(RBA) for 50% displacement of [3H]-estradiol from Estrogen receptor compared to 17-beta-estradiol; type: protein assay; procedure, shortened: as §5
# MDA-MB-231 [12] = assay: Effect on [3H]-thymidine incorporation into MDA-MB 231 human breast cancer cells at 1x10E-6M; type: functional; procedure, shortened: as §1
# [13] = target: T2, Androgen receptor (Mus musculus); assay: Relative effect on seminal vesicle weight in adult and castrated mice supplemented with 0.3 mg TP at 1000 ug dose; type: functional, tissue-based; procedure, shortened: as §4
# [14] = target: T1, Estrogen receptor (Mus musculus); assay: (§6) Estrogenic activity in uterotrophic assay in immature mice at 10.0 ug subcutaneous dose; type: functional
# Procedure, shortened: (§7)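 Immature female NMRI mice, 20 days old, in groups of 6-10, were dosed sc once daily for three consecutive days. Compounds were given in PEG/0.9% saline 1:1; vehicle controls were included. Animals were killed 24 h after the last dose. Uteri were fixed in Bouin solution and the effect was taken as uterine dry weight (mg)/body weight (g) ×100, given as mean ± SD.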
# [15] = target: T2, Androgen receptor (Mus musculus); assay: Inhibition of seminal vesicle weight in intact mice at 100 ug
# [16] = target: T2, Androgen receptor (Mus musculus); assay: Relative effect on seminal vesicle weight in adult and castrated mice at 1000 ug dose; type: functional, tissue-based; procedure, shortened: as §4
# [17] = target: T2, Androgen receptor (Mus musculus); assay: Relative effect on seminal vesicle weight in adult and castrated mice at 100 ug dose; type: functional, tissue-based; procedure, shortened: as §4
# [18] = target: T1, Estrogen receptor (Mus musculus); assay: as §6; type: functional; procedure, shortened: as §7; remark: listed apart in the source
# [19] = target: T1, Estrogen receptor (Mus musculus); assay: Estrogenic activity in uterotrophic assay in immature mice at 2 ug subcutaneous dose; type: functional; procedure, shortened: as §7
# T1 sequence (O08537 whole entry, looked up): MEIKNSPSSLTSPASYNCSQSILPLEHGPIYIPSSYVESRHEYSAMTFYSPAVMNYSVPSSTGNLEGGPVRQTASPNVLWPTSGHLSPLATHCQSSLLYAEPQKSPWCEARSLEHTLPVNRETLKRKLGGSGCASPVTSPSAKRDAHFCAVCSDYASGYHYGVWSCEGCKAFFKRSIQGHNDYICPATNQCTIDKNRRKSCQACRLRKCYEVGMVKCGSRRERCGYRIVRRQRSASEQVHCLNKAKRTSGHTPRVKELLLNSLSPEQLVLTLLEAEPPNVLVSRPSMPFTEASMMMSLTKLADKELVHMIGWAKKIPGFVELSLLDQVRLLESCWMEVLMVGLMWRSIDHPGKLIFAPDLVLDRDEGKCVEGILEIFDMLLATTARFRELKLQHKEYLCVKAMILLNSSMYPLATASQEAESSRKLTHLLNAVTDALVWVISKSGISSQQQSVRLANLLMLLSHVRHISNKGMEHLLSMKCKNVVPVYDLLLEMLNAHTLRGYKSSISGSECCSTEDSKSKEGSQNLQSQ
# T1 sequence (P19785 whole entry, looked up): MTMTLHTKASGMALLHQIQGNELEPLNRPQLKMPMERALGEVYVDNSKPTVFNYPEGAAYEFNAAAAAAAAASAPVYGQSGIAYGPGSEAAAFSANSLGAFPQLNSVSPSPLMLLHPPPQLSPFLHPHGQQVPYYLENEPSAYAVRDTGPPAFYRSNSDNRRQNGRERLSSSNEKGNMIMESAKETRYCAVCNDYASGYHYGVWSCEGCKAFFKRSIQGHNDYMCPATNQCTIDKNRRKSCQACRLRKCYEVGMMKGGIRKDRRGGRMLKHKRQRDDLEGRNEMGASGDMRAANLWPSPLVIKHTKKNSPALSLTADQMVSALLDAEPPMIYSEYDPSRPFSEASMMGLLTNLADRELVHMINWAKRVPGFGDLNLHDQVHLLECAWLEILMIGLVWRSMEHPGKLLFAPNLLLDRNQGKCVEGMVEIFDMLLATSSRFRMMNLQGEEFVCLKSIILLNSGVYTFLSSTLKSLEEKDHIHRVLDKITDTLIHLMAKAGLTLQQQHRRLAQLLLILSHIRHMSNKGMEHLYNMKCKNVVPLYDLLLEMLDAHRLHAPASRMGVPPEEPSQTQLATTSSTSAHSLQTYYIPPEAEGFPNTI
structure (smiles),measurement,setting,value
CCC1Cc2cc(OC(C)=O)ccc2-c2cc3cc(OC(C)=O)ccc3n21 (stereo not given),T/C,MCF7 [1],63%
same,T/C,MDA-MB-231 [2],4%
same,T/C,MDA-MB-231 [3],74%
same,T/C,MDA-MB-231 [4],4%
same,inhibition,[5],34.1%
same,inhibition,[6],25.9%
same,T/C,MCF7 [7],8%
same,inhibition,[8],17%
same,T/C,MDA-MB-231 [9],4%
same,RBA,Bos taurus,0.13
same,inhibition,[10],7.2%
same,RBA,[11],17
same,T/C,MDA-MB-231 [12],45%
same,Relative seminal vesicle weight,[13],187
same,Effect,[14],51
same,inhibition,[15],67%
same,Relative seminal vesicle weight,[16],38.3
same,Relative seminal vesicle weight,[17],54.5
same,Effect,[18],25.5
same,Effect,[19],18.5
